Source: PubChem (several laboratories)
pCIP destab: p/CIP-EGFP fusion destabilizers, primary screen, fluorescence, F442A cells. decrease of EGFP signal, % at 10 µM. actives 0.01% (n = 290,000). 16 h. Q05BA5. AID 1984, 2009;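 active means EGFP signal decrease of at least 30% at 10 µM or well 3 SD below plate mean, unless failing retest; inactive means the rest, including hits failing retest or dose response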
Target sequence (Q05BA5 1-1403): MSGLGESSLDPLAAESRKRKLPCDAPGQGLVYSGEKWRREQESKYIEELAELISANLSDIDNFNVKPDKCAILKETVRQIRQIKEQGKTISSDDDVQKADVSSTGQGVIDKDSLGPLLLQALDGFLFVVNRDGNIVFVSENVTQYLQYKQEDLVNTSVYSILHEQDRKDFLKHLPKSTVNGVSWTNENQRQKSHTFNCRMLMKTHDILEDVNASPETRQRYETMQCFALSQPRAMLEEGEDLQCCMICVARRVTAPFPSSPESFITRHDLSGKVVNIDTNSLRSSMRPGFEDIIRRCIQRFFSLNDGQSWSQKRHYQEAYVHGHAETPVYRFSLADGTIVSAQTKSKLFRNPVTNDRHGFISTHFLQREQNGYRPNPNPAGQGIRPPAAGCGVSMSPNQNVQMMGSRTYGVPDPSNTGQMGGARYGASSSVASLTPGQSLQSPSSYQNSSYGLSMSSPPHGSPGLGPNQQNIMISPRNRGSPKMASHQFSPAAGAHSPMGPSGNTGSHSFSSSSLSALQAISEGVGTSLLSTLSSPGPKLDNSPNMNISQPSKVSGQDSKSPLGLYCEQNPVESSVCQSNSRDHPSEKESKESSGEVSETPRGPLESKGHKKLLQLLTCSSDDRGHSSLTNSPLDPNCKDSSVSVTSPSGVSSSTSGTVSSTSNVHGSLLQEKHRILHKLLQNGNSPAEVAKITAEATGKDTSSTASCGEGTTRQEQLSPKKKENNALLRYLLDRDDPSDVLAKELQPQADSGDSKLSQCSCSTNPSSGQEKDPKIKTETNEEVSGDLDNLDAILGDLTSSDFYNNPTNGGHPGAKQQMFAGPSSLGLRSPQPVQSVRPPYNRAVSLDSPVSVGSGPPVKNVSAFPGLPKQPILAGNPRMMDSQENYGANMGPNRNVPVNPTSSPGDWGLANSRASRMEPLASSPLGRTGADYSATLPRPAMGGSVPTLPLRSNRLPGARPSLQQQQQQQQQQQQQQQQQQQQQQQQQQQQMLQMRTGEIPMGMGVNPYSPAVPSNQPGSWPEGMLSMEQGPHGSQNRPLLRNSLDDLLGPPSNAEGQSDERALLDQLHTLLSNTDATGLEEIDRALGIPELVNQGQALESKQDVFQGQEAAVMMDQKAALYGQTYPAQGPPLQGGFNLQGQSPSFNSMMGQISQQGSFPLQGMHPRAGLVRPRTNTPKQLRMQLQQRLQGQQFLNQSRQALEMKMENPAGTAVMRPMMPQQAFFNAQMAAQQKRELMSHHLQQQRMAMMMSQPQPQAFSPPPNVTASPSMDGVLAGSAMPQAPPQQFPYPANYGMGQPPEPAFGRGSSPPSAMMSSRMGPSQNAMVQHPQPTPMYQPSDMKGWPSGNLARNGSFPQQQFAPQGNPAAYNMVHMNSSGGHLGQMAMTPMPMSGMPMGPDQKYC
GASC-1 inh: inhibitors of GASC-1 histone demethylase, primary screen, biochemical, fluorescence, DELFIA europium. GST-JMJD2C(1-420) H3K9me3 demethylation. inhibition, % at 2.35 µM. actives 0.069% (n = 330,000). AID 2099, 2009;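 active means more than half of a compound's replicate wells show inhibition beyond 50%, single wells judged on their own value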;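 further: signal counts dimethyl H3K9 product captured on neutravidin plate; 0% = median of DMSO wells and 100% = 0.3 times that DMSO median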
T cruzi inh: inhibitors of intracellular T. cruzi growth, primary screen, luminescence, NIH3T3 host cells. T. cruzi beta-gal in NIH3T3, 90 h. inhibition, % (concentration not given with the values). actives 1.4% (n = 300,000);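 active means mean inhibition across valid replicates above about 55%, limit read from the data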;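 further: signal also drops with host cell toxicity which is not excluded here; 0% = plate median of DMSO wells and 100% = zero luminescence signal; higher percent means less beta-gal luminescence so fewer parasites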
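Read-out: Parasite load inhibition, % | Test system: Mouse NIH/3T3 fibroblasts infected with β-gal-expressing T. cruzi Tulahuen C4 | Amount: 5,000 cells/well | Medium: DMEM, 2% fetal bovine serum | Signal: GalScreen β-gal luminescence, detergent lysis, 60 min | Timing: 3 h attach, ≥90 h co-culture | Also added: Tulahuen C4 trypomastigotes, 5000/well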
PP5 primary: PP5 phosphatase inhibitors, primary screen, biochemical, fluorescence; Serine/threonine-protein phosphatase 5 (Homo sapiens), P53041; purified PP5c, OMFP substrate fluorescence; inhibition, % at 6.7 µM; actives 0.18% (n = 320,000); AID 1987, 2009;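 active means inhibition above the campaign's mean inhibition across all tested compounds plus 3 SD, cut at about 9.5% in these data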;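 further: 0% = DMSO only and 100% = 100 µM cantharidin control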
CTSL1 counter: Fasciola hepatica cathepsin L1 inhibitors, primary screen, counter-screen for PFM18AAP inhibitor project, biochemical, QFRET, fluorogenic peptide substrate. recombinant F. hepatica cathepsin L1, Z-Leu-Arg-MCA fluorescence. inhibition, % at 5.96 µM. actives 0.49% (n = 300,000). AID 1906, 2009;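 active means inhibition above the mean of all tested compounds plus 3 SD, set per screening campaign, cut at about 17% in these data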;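 further: 0% = plate median of test compound wells and 100% = 1 µM Z-Phe-Ala-diazomethylketone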
H9c2 protect: cardioprotection against H2O2-induced cell death, primary screen, uHTS, H9c2 cells, ATPLite luminescence; protection from H2O2 cell death, % at 20 µM; H9c2 cardiomyocytes, H2O2 injury protection, 2 h; actives 0.63% (n = 360,000);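 active means compounds giving at least 50% protection of heart cells from peroxide-induced death in the single-dose screen, raw or plate-pattern-corrected value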;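 further: 0% = DMSO wells with peroxide and 100% = DMSO wells without peroxide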
The depositor's hits bear a star; ? = inconclusive; . = no result shown. This is a sample that favours compounds with a hit; in the whole collection about 2.4% have one here.

SMILES	pCIP destab	GASC-1 inh	T cruzi inh	PP5 primary	CTSL1 counter	H9c2 protect
CNC(C(=O)c1ccccc1)C(OC(C)=O)c1cccc([N+](=O)[O-])c1 (stereo not given)	-13	2	13	1	-4	-1
CC1=C2CCC3C(CCC4=CC(=O)CCC43C)C2CC1 (stereo not given)	.	.	.	.	.	-1
COC(=O)C1=C(c2ccccc2OCc2ccccc2)C[C@@H]2CC[C@H]1N2C(=O)NCCc1ccc(F)cc1	.	0	.	3	.	0
Cc1ccsc1C(=O)C1CCCN(Cc2cnc(N(C)C)s2)C1 (stereo not given)	11	-16	59*	-1	4	.
Cn1c(O)c(C(=Nc2ccccc2)SCc2ccc(Cl)cc2)c(=O)n(C)c1=O	-22	-21	-6	0	0	-3
CCCCn1c(NS(=O)(=O)c2ccccc2)c(C(=O)OCC)c2nc3ccccc3nc21	-18	1	22	9	0	-10
CO[C@@H]1C=CC23c4cc5c(cc4CO[C@]2(O)CN(C)[C@H]3C1)OCO5 (stereo not given in full)	.	7	.	.	.	1
COc1cc2c(cc1O)[C@@H]1Cc3ccc(OC)c(O)c3CN1CC2	.	.	.	6	65*	-6
CCOC(=O)C1(c2ccccc2)CCN(CC(=O)c2ccc(NC(C)=O)cc2)CC1	.	.	.	.	.	5
CN1CCN(Cc2nc3ccccc3n2C)CC1	-5	-21	36	3	1	-4
C=C(C)[C@@]12OC3(c4ccccc4)O[C@@H]1C1[C@@H]4O[C@]4(CO)[C@@H](O)[C@]4(O)C(=O)C(C)=C[C@H]4[C@@]1(O3)[C@H](C)[C@H]2OC(=O)/C=C/C=C/c1ccccc1 (stereo not given in full)	.	30	57*	4	3	-14
NCCc1ccc(OCc2ccccc2)c(OCc2ccccc2)c1	.	-8	.	1	.	-28
CCCOC(=O)C1C2CCC(O2)C1C(=O)O (stereo not given)	.	.	.	.	.	-3
O=C(NCC(c1cccnc1)N1CCN(c2ccccc2F)CC1)Oc1ccccc1 (stereo not given)	-4	5	65*	-2	3	-8
CC1CC(NC(=O)C2C3CCC(O3)C2C(=O)O)CC(C)(C)C1 (stereo not given)	-15	1	-14	79*	-4	25
Cc1ccsc1C(=O)C1CCCN(Cc2cnc(N3CCOCC3)s2)C1 (stereo not given)	-11	5	60*	4	-1	4
C[C@H]1C[C@@H](C)C(=O)[C@@H]([C@H](O)CC2CC(=O)NC(=O)C2)C1	-11	-16	58*	4	-2	-1
CCC1(CC)C(=O)N(Cc2ccccc2)C(=O)N(Cc2ccccc2)C1=O	-14	-4	61*	3	-4	0
CCCCn1c(O)c(C(CC)=NCCN2CCCCC2)c(=O)[nH]c1=O	-16	?	15	0	0	5
COc1cc(CC2C(=O)N(C)C(=O)N(C)C2=O)ccc1OCc1ccccc1	-2	52*	-1	4	-2	-3
Cc1ccsc1C(=O)C1CCCN(Cc2cnn(C(C)C)c2)C1 (stereo not given)	-7	-5	66*	1	-1	-7
Cc1ccc2c(c1)C1C[N+](C)(CC(=O)c3ccc(Cl)cc3Cl)CCC1N2C(=O)c1ccc(F)cc1 (stereo not given)	.	-6	.	.	.	-4
CN1CCC(N(C)c2nc(-c3ccc([N+](=O)[O-])cc3)nc3ccccc23)CC1	-7	-6	37	.	.	-29
COc1ccccc1CN1CCN(Cc2ccc(Cl)cc2)CC1	-2	0	58*	3	-2	7
CCCCn1c(NC(=O)c2ccc(Br)o2)c(C(=O)OCC)c2nc3ccccc3nc21	-34	-7	15	13*	2	-3
Nc1ccc2ccc3cccc[n+]3c2c1	-85	8	17	-3	3	4
O=c1[nH]sc2cc(F)ccc12	-17	-9	87*	.	.	-18
c1cc2c(cc1[C@H]1OCC3C1CO[C@@H]3c1ccc3c(c1)OCO3)OCO2 (stereo not given in full)	.	.	.	.	.	-5
CCCCn1c(O)c(C(CC)=NCCCN(C)C)c(=O)[nH]c1=O	-14	-10	57*	1	-2	-2
